Sampled rows, rich in hits. Any-hit rate of the full collection: about 1.9%.
TbMetRS inhib = blocks T. brucei methionyl-tRNA synthetase activity; purified T. brucei MetRS, ATP depletion, Kinase-Glo luminescence; AID 624268; 360,000 tested, 0.4% active; inhibition, % at 11.9 µM;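 active means inhibition above a per-plate cutoff of the control wells' mean inhibition plus 3 SD, cut at about 5.5% in these data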;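 further: 0% = DMSO wells median and 100% = median of wells with control inhibitor compound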
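Test system: purified T. brucei MetRS enzyme. Also added: ATP, methionine and E. coli bulk tRNA substrates. Compound: 11.9 µM single point. Schedule: 15 min enzyme-compound preincubation, 2 h reaction, 10 min detection, 25 °C. Signal: luciferase luminescence of residual ATP, Kinase-Glo. Evaluation: percent inhibition versus plate control medians. Controls: DMSO wells, low control.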
HGIII-sPLA2 inh = Inhibits HGIII-sPLA2 liposome hydrolysis, primary screen; Q9NZ20; inhibition, % at 12.2 µM; 370,000 tested, 0.56% active; QFRET BODIPY PC-A2 liposome hydrolysis, fluorescence;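 active means inhibition above mean plus 3 SD of compounds lying within the high and low control bounds, cut at about 19% in these data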;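 further: 0% = median of test compound wells and 100% = no enzyme DMSO wells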
PLCb3 inh = inhibitors of human phospholipase C beta3; Purified PLC-beta3, fluorogenic substrate, fluorescence; 370,000 tested, 0.18% active; inhibition, % at 12.2 µM; Q01970; in the data active means inhibition above about 11%;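 further: 0% = median of compound wells on plate and 100% = full blocker control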
Target sequence (Q01970 whole entry, looked up): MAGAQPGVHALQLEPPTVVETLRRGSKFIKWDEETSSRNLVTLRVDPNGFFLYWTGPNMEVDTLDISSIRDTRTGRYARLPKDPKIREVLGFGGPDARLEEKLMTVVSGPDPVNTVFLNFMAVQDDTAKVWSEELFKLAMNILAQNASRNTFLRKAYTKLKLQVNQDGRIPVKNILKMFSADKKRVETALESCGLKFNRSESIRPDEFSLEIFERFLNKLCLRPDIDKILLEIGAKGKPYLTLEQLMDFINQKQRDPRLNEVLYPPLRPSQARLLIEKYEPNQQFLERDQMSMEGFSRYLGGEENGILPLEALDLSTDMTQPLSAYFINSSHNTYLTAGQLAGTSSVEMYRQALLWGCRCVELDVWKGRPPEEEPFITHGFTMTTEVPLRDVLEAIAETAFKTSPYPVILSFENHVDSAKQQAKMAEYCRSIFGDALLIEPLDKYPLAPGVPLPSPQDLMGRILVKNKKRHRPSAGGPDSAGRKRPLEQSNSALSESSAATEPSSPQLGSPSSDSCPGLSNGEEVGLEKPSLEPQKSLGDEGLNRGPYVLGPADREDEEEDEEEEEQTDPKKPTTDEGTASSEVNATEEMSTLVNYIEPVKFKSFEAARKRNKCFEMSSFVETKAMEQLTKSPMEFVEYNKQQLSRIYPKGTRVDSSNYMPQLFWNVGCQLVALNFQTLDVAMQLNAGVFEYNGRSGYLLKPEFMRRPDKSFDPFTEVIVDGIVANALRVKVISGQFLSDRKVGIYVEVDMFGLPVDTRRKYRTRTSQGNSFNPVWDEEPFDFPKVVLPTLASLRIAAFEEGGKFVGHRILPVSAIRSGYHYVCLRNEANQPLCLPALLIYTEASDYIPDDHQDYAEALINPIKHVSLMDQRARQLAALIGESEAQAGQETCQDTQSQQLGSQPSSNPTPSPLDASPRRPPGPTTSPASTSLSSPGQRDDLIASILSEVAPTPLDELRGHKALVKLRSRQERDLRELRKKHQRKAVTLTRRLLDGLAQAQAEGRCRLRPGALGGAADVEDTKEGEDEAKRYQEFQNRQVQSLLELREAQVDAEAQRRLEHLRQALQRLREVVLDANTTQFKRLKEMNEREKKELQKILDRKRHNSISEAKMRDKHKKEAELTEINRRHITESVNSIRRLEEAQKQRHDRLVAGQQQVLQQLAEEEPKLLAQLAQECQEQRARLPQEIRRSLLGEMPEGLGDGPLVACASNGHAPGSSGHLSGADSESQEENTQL
PLC-gamma1 inh = inhibitors of human phospholipase C gamma1 | purified PLC-gamma1, fluorogenic substrate, fluorescence | AID 720700 | P19174 | inhibition, % at 12.2 µM | 370,000 tested, 0.84% active; in the data active means inhibition above about 9.5%
TbMetRS confirm = Trypanosoma brucei MetRS inhibition confirmed; 1,400 tested, 93% active; shares compounds with TbMetRS inhib; inhibition, % at 11.9 µM; T. brucei MetRS enzyme, luminescence (ATP depletion); in the data active means inhibition above about 7%
Jurkat cytotox = kills Jurkat cells in T. brucei MetRS counterscreen; shares compounds with TbMetRS inhib; Jurkat cells viability, ATP luminescence; inhibition, % at 8.3 µM; 1,400 tested, 12% active; AID 624413; in the data active means inhibition above about 15%;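 further: 0% = vehicle and 100% = reference inhibitor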
Tb MetRS inh FP = inhibits T. brucei methionyl tRNA synthetase in orthogonal FP test; shares compounds with TbMetRS inhib; purified T. brucei MetRS, fluorescence polarization; inhibition, % at 11.9 µM; 1,400 tested, 44% active; in the data active means inhibition above about 17%;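 further: 0% = vehicle wells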
* marks the source's active call; other numbers are inactive results; i = inactive; x = no result given.

SMILES	TbMetRS inhib	HGIII-sPLA2 inh	PLCb3 inh	PLC-gamma1 inh	TbMetRS confirm	Jurkat cytotox	Tb MetRS inh FP
COc1ccc(C(=O)NNC(=S)NC(=O)c2cccnc2)cc1	-1	2	-4	2	x	x	x
O=C(CCNS(=O)(=O)c1ccc(Br)s1)Nc1ccc(Cl)cc1	78*	-43	2	2	85*	8	69*
O=C(CCC(=O)OCc1ccc(Br)cc1)Nc1ccccc1	6.1*	0	0	1	14*	-3	6
COc1ccccc1C1CC(c2ccc(Cl)cc2Cl)Nc2nc(N)nn21 (stereo not given)	6.6*	5	-9	-7	15*	0	7
S=C(NCCSCc1ccc(Cl)cc1)Nc1ccccc1	30*	5	-5	-15	51*	5	50*
O=C(CNC(=O)c1cccc(Br)c1)N/N=C/c1cn[nH]c1-c1ccccc1	0	-18	2	1	x	x	x
Cc1cccc(CCN=C(N)NS(=O)(=O)c2ccccc2)c1	6.2*	-1	-9	2	14*	6	5
COc1cccc(NC(=O)CSc2nc3ncc(Br)cc3[nH]2)c1	70*	-40	-11	-1	85*	6	60*
C[C@@H]1[C@@H](c2ccccc2)c2cc3ccccc3nc2-c2nc3ccccc3cc2[C@@H]1C(=O)N1CCCC1	x	0	-5	-3	x	x	x
Cc1cccc(NC(=O)CCNC(=O)c2ccc(Br)cc2)c1	31*	-5	-7	-1	56*	1	70*
CCOc1ccccc1NS(=O)(=O)c1c(C)[nH]c(C)c1C(=O)N1CCCCC1	35*	-1	-5	-1	57*	-5	27*
Cc1cc(Cl)ccc1OCC(=O)NCC(=O)N/N=C/c1ccco1	6.8*	1	0	-2	71*	7	20*
O=C(Cc1ccc(F)cc1)Nc1nccs1	0	-6	-4	1	x	x	x
c1ccc2[nH]c(NCc3ccc4c(c3)OCO4)nc2c1	18*	-1	4	-2	30*	3	14
Cc1ccc(S(=O)(=O)N(C)C)cc1NC(=O)C1CCC1	0	-1	-8	-2	x	x	x
Cc1ccc(OCc2nnc(SCc3nc4ccccc4[nH]3)n2Cc2ccco2)cc1	35*	-25	-12	-10	62*	14	34*
COc1cc2c(cc1NC(=O)CSc1nnc(-c3cccc(Cl)c3)n1-c1ccccc1)oc1ccccc12	x	10	-1	-3	x	x	x
Cc1c(NC(=S)N/N=C/C=C/c2ccccc2)c(=O)n(-c2ccccc2)n1C	3	4	-9	-3	x	x	x
COc1ccc(NC(=O)COC(=O)CCCOc2ccc(Cl)cc2Cl)cc1	7.0*	-28	-44	3	17*	-8	23*
CCOC(=O)CC(=O)NC(C)(C)CCCCC(C)(C)NC(=O)CC(=O)OCC	6.9*	-16	0	4	3	-2	5
CC[C@@H]1/C(=C/c2ccccc2)N2C(=O)C[C@@H](c3ccccc3)N=C2N1Cc1ccc(OC)cc1OC	x	-3	-2	-2	x	x	x
CCOC(=O)CSc1ccc(-c2nc3ccccc3[nH]2)cn1	9.2*	4	-102	-33	19*	9	11
C=CCOc1c(Br)cc(C2C3=C(CCCC3=O)N(C)C3=C2C(=O)CCC3)cc1OCC	9.5*	-7	i	i	16*	-7	10
COC(=O)C1CN(Cc2cn(Cc3ccc(Cl)cc3)nn2)CCS(=O)(=O)N1Cc1ccccc1 (stereo not given)	x	-2	2	2	x	x	x
Cc1cnn(-c2cc(N/N=C/c3ccccc3)ncn2)c1	-1	x	x	x	x	x	x
CC(C)(C)c1csc(NC(=O)CSC2=NCCS2)n1	6.0*	-12	-8	-3	2	4	8

Assay outcomes: PubChem, The Scripps Research Institute Molecular Screening Center
